Assay outcomes: PubChem BioAssay, Johns Hopkins Ion Channel Center
KCNK3 block – human KCNK3 channel inhibitors, primary screen, CHO cells, FluxOR thallium flux, B-score; FluxOR fluorescence; active compounds read low; B-score at 10 µM; 340,000 compounds, 0.84% hits; AID 602410, 2012;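 active means B-score under library mean minus 4 SD, starting fluorescence ratio at most library mean plus 5 SD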;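 further: more negative B-score means stronger inhibition of thallium flux through KCNK3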
KCNK9 block – KCNK9 potassium channel inhibitors, primary screen, HEK293 cells, thallium flux. AID 488922, 2010. B-score at 10 µM. Potassium channel subfamily K member 9 (Homo sapiens), Q9NPC2. 310,000 compounds, 1.2% hits. FluxOR thallium flux fluorescence; active compounds read low;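 active means ratio B-score over 3 SD below the library mean, with starting fluorescence within 5 SD of its mean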;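 further: negative B-score means less thallium flux so channel inhibition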
KCNQ1 pot – potentiators or activators of KCNQ1 channel, primary screen, cell-based, thallium flux, high-throughput. Potassium voltage-gated channel subfamily KQT member 1 (Homo sapiens), P51787. CHO-K1 KCNQ1, thallium flux FluxOR fluorescence; active compounds read high. B-score at 10 µM. 310,000 compounds, 0.35% hits. AID 2648, 2010;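 active means fluorescence ratio B-score, a plate-corrected score, at least three library SD, with initial intensity B-score within 5 SD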
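Schedule – 37 °C overnight plating, 90-min dark dye load, 20-min compound pretreatment · System – stable KCNQ1 CHO-K1 line · Probe or stimulus – thallium- and potassium-containing depolarizing buffer · Measured by – kinetic FluxOR fluorescence, 10 s baseline plus 110 s post-stimulus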
KCNQ1 inh – inhibitors of human KCNQ1 channel, primary screen, cell-based, thallium flux, high-throughput. CHO-K1 KCNQ1, FluxOR thallium flux fluorescence; active compounds read high. 310,000 compounds, 1.3% hits. Potassium voltage-gated channel subfamily KQT member 1 (Homo sapiens), P51787. AID 2642, 2010. B-score at 10 µM;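 active means compounds whose thallium flux B-score, printed positive for inhibition, exceeds three library SD while starting fluorescence stays within three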;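 further: channel opened by potassium depolarization with thallium stimulus after 20 min compound exposure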
hERG rescue – hERG rescue from dofetilide block, primary screen, cell-based, CHO-hERG, FluxOR thallium flux, dofetilide IC70; Voltage-gated inwardly rectifying potassium channel KCNH2 (Homo sapiens), Q12809; dofetilide IC70 present; activation (rescue from dofetilide block), less the hit threshold, % at 10 µM; 310,000 compounds, 0.51% hits;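 active means activation above the mean of controls blocked by dofetilide plus 5 SD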;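 further: thallium influx through hERG after potassium depolarization seen as dye fluorescence rise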
KCNK9 inh conf – KCNK9 potassium channel inhibitors, confirmation, HEK293 cells, thallium flux, duplicate | shares compounds with KCNK9 block | FluxOR thallium flux fluorescence | inhibition, % at 10 µM | 4,900 compounds, 43% hits | AID 492992, 2010;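 active means thallium signal inhibited by more than 5 SD of the compound-free buffer control wells, on both duplicate plates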;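 further: 0% = assay buffer control wells without compound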
Kir21 sel – mouse Kir2.1 channel inhibition, confirmation, selectivity assay for KCNK9 modulator project, cell-based, HEK293, thallium flux; 4,900 compounds, 4% hits; Kir2.1 cells, FluxOR thallium flux fluorescence; shares compounds with KCNK9 block; inhibition, % at 10 µM;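 active means thallium signal drop more than 5 SD beyond the mean of the no-compound control wells, seen in both duplicate plates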;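 further: signal is fluorescence rise after thallium addition divided by baseline fluorescence; plate controls were assay buffer only for no effect and full block by chlorpromazine control for full effect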
HEK293 Tl ctr – thallium flux in non-induced HEK293 cells, confirmation, counter-screen for KCNK9 inhibitor project, cell-based, second counter screen, non-induced KCNK9-HEK293. inhibition, % at 10 µM. 4,900 compounds, 40% hits. shares compounds with KCNK9 block. AID 492997, 2010. FluxOR thallium flux;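 active means thallium signal drop beyond 5 SD of the untreated control mean, on both duplicate plates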;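 further: plate controls were buffer only IC0 wells for no effect and SID17386958 at its maximal inhibitory level for full effect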
Starred values were filed as active, the others as inactive; i = inactive; / = no result shown. Most compounds without a hit are left out; they make up all but 3.1% or so of the library.

SMILES | KCNK3 block | KCNK9 block | KCNQ1 pot | KCNQ1 inh | hERG rescue | KCNK9 inh conf | Kir21 sel | HEK293 Tl ctr
COc1ccc(C(C)=O)cc1CSc1ccc2c(c1)OCCO2 | i | i | i | i | -9.6 | i | i | i
Cc1cc2cc(CN(Cc3cccs3)C(c3nnnn3C(C)(C)C)C(C)C)c3nnnn3c2cc1C (centres undefined) | i | -9.84* | i | i | -8.9 | 59.0%* | i | 49.0%*
COc1cc(/C=C2\SC(=S)N(CC(=O)Nc3ccccn3)C2=O)cc(OC)c1OC | i | i | i | i | -8.4 | / | / | /
Cc1ccc(S(=O)(=O)N2CCN(C(=O)C3CCN(c4ncnc5sc(C)c(C)c45)CC3)CC2)c(C)c1 | i | / | / | / | / | / | / | /
N#Cc1ccc(-c2ccc3c(c2)OCO3)nc1SCC(=O)OCc1ccccc1 | i | -10.2* | i | i | -7.8 | i | i | 27.0%*
CCCCN(C(=O)c1cccc(S(=O)(=O)N2CC(C)OC(C)C2)c1)c1c(N)n(CC(C)C)c(=O)[nH]c1=O (centres undefined) | i | i | i | i | -6.7 | / | / | /
CCCOc1ccccc1N/C(=N/c1nc(C)cc(C)n1)NC(=O)COc1ccc(OC)cc1 | i | -26.6* | i | 10* | -15.2 | 77.0%* | i | 41.0%*
Cc1cccc(C(=O)NCC(=O)N2CCCCCCC2)c1 | i | / | / | / | / | / | / | /
Cc1ccc(C(c2sc3nc(C)nn3c2O)N2CCN(C(=O)c3ccco3)CC2)cc1 (centres undefined) | i | i | i | i | -8.9 | / | / | /
Fc1ccc2c(c1)C1C=CCC1C(c1cc3c(cc1Br)OCO3)N2 (centres undefined) | i | -13.3* | i | i | -9.7 | 49.0%* | i | 48.0%*
COc1ccc(-c2ocnc2C(=O)NCc2nn(-c3ccccc3)nc2C)cc1 | i | i | i | i | -12.4 | i | i | i
Cc1cc(C(=O)CSc2ccc(F)cc2)cc(C)c1OC(=S)N(C)C | i | i | i | i | -9.3 | i | i | 31.5%*
C#CCn1c(S(=O)(=O)Cc2ccc(OC)cc2)nc(-c2ccccc2)c1-c1ccccc1 | -9.38* | -18.4* | i | i | -1.9 | 62.5%* | i | 25.5%*
Cc1cc(N/N=C\c2ccccc2)nc(-c2ccccc2O)n1 | i | i | i | i | -5.9 | / | / | /
COc1ccc(C(C(=O)NC2CCCC2)N(Cc2ccco2)C(=O)c2snc(C(N)=O)c2N)cc1OC (centres undefined) | i | i | i | i | -14.5 | / | / | /
COc1ccc(CN2CCN(S(=O)(=O)c3ccc(NC(C)=O)cc3)CC2)c(OC)c1OC | i | i | i | i | -10.8 | / | / | /
CCOC(=O)C1=C(COC(=O)COc2ccccc2C(C)C)NC(=O)NC1C (centres undefined) | i | / | / | / | / | / | / | /
Cc1cccc(C(=O)Nc2ccc(C(=O)c3ccccc3)cc2)c1 | i | -15.2* | i | i | -2.5 | 60.0%* | i | 27.0%*
COc1ccccc1NC(=O)COC(=O)C1=NN(c2ccccc2)C(=O)CC1 | i | / | / | / | / | / | / | /
COc1ccc(C(=O)CSc2nc(C(C)(C)C)nc3ccccc23)cc1 | i | -10* | i | i | -3.7 | 46.5%* | 35.0%* | 30.5%*
Cc1cc(C)nc(SCC(=O)Nc2ncc(Cc3cccc(Cl)c3Cl)s2)n1 | i | i | i | i | -10.6 | / | / | /
O=S(=O)(Nc1nc2ccccc2nc1Nc1cccc(S(=O)(=O)N2CCCCC2)c1)c1ccccc1 | i | i | i | i | -21.0 | i | i | 25.0%*
C[C@]12c3[nH]c4ccccc4c3CCN1C(=O)C(CC(=O)NCCCn1ccnc1)C[C@@H]2C(=O)N1CCOCC1 (some centres undefined) | i | / | / | / | / | / | / | /
Cc1ccc(NC(=O)C2CC2c2ccccc2)c([N+](=O)[O-])c1 (centres undefined) | i | i | i | i | -4.1 | / | / | /
C=CCn1c(C)cc(C(=O)CSc2nnc(-c3cccc(S(=O)(=O)N(CC)CC)c3)o2)c1C | i | i | i | i | -0.8 | i | i | i
SMILES | KCNK3 block | KCNK9 block | KCNQ1 pot | KCNQ1 inh | hERG rescue | KCNK9 inh conf | Kir21 sel | HEK293 Tl ctr
COc1ccc(Br)cc1/C=C(\C(=O)O)c1ccc(S(=O)(=O)N2CCCCC2)s1 | i | / | / | / | / | / | / | /
SC(COCc1ccccc1)CN1CCN(Cc2ccc3c(c2)OCO3)CC1 (centres undefined) | i | i | i | i | -12.6 | i | i | i
COc1cccc(C2CC(=O)N3CN(c4cccc(Cl)c4C)CSC3=C2C#N)c1OC (centres undefined) | i | i | i | i | -12.3 | i | i | i
CC(C)C(=O)N1CCN(c2nc(-c3ccccc3)c3c(c2C#N)CCCC3)CC1 | i | -8.58* | i | i | -15.9 | 39.5%* | i | i
Cc1ccccc1N1CCN(CCN2C(=O)CC(=C3c4ccccc4-c4ccccc43)C2=O)CC1 | i | i | i | i | -14.2 | / | / | /
COc1ccccc1CN(C)CC(=O)Nc1ccc(Cl)cc1C(F)(F)F | i | -14.3* | i | i | -9.8 | 49.0%* | i | 42.5%*
Cc1ccc(SCCNC(=S)Nc2ccc(C)cc2C)cc1 | i | i | i | i | 0.2 | i | i | i
CC(=O)Oc1cc(C(=O)OCC(=O)N2CCc3ccccc3C2)cc(OC(C)=O)c1OC(C)=O | i | / | / | / | / | / | / | /
c1cnc(SCCOc2cccc3ccccc23)nc1 | i | -9.91* | i | i | -2.9 | 48.0%* | i | 38.0%*
CC(C(=O)Nc1cccnc1)c1ccc([N+](=O)[O-])cc1 (centres undefined) | i | i | i | i | -13.3 | / | / | /
COC(=O)c1cc(NC(=O)C(C)c2ccc(CC(C)C)cc2)ccc1O (centres undefined) | i | i | i | i | -5.2 | i | i | i
